The list is not random: actives were taken first. Their share in the collection is about 5.8%.
Pf Dd2 inh = P. falciparum Dd2 growth inhibitors, primary screen, SYBR Green fluorescence, single dose replicates; 72 h; stronger effect = lower value; AID 1159554, 2015; 2.3% of 94,000 active; activity change, % at 10 µM; in the data active means activity change below about -80%; inconclusive means no clear call, values can overlap the other calls
T cruzi growth-1 = T. cruzi intracellular proliferation inhibitors, primary screen, cell-based, beta-gal Tulahuen parasites, NIH3T3 host, luminescence. 5.9% of 77,000 active. inhibition, % at 8.34 µM. T. cruzi beta-gal in NIH3T3, GalScreen luminescence, 90 h;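 active means mean inhibition above about 93%, with at least 55% of replicates each passing it, limit read from the data, passing the limit was not always enough; inconclusive means only one of those two conditions holds; inactive means neither condition holds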
GASC1 inh = inhibitors of GASC-1 (KDM4C) histone demethylase, primary screen, biochemical, single concentration HTS. 0.15% of 96,000 active. Lysine-specific demethylase 4C (Homo sapiens), Q9H3R0. GST-KDM4C 2-372, H3K9me3 peptide, LANCE TR-FRET. inhibition, % at 12.5 µM;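 active means mean replicate inhibition above about 25%, with at least 55% of replicates also reaching it, limit read from the data, passing the limit was not always enough; inconclusive means only one of those two conditions met; inactive means neither condition met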
Target sequence (Q9H3R0 2-372 limits assumed): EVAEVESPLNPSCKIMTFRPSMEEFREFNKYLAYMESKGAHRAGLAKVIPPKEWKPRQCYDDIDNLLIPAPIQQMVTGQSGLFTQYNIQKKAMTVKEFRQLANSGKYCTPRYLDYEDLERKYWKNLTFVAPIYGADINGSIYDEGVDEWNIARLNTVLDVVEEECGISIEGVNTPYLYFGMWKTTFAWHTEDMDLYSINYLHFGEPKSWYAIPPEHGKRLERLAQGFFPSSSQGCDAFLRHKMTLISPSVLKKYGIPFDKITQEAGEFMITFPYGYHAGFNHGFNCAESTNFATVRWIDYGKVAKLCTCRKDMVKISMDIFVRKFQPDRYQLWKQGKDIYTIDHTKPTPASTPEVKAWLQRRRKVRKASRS
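System: N-terminal GST-fused human GASC-1 (KDM4C) fragment, residues 2-372 / Amount: 10 nM GST-KDM4C in enzyme reaction / Also added: H3K9me3 peptide with Fe(II)/2OG / Times: 30 min demethylation and 1 h detection at room temperature / Signal: LANCE TR-FRET / Read-out basis: Fall in 671/618 emission ratio as inhibition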
IDH1 R132H inh = inhibitors of IDH1 R132H reductase, primary screen, biochemical, plate reader, single point; AID 624101, 2012; inhibition, % at 10 µM; 0.18% of 70,000 active; diaphorase/resazurin fluorescence, 60 min; Isocitrate dehydrogenase [NADP] cytoplasmic (Homo sapiens), O75874; in the data active means inhibition above about 34%; inconclusive means no clear call, values can overlap the other calls; inactive means below about 11%
T cruzi growth-2 = T. cruzi intracellular proliferation inhibitors, confirmation, cell-based, NIH3T3 host, beta-gal parasite, luminescence, cherry-pick | shares compounds with T cruzi growth-1 | T. cruzi beta-gal in NIH3T3, GalScreen luminescence, 90 h | inhibition, % at 8.35 µM | 72% of 5,600 active | AID 651739, 2012;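 active means mean replicate inhibition above about 95% and at least 55% of replicates individually reaching it, limit read from the data; inconclusive means only one of the two criteria is met; inactive means neither criterion is met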
T cruzi growth-3 = inhibitors of intracellular T. cruzi replication, confirmation, NIH3T3 host cells, beta-gal parasites, cherry-pick, set 2; inhibition, % at 2.09 µM; shares compounds with T cruzi growth-1; T. cruzi beta-gal in NIH3T3, GalScreen luminescence, 90 h; 21% of 5,600 active; AID 651740, 2012;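 active means mean inhibition above about 95%, with at least 55% of replicates also reaching it, limit read from the data; inconclusive means meets just one of the two conditions; inactive means meets neither condition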
NIH3T3 tox = cytotoxicity in mouse NIH/3T3 fibroblasts, confirmation, cytotoxicity control for T. cruzi proliferation inhibitor project, cell-based, cherry-pick, single point; shares compounds with T cruzi growth-1; NIH/3T3 viability, CellTiter-Glo ATP luminescence, 90 h; cytotoxicity (signal decrease), % at 8.35 µM; 14% of 5,600 active; AID 651742, 2012;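 active means mean signal decrease across replicates above about 35% based on untreated-well scatter, with enough replicates individually passing, limit read from the data; inconclusive means no rule stated though some were filed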
NIH3T3 tox 2 = NIH/3T3 fibroblast cytotoxicity, confirmation, cytotoxicity control, cell-based, cherry-pick, single point, set 2 | NIH/3T3 viability, CellTiter-Glo ATP luminescence, 90 h | 56% of 5,600 active | shares compounds with T cruzi growth-1 | inhibition, % at 24.9 µM;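 active means mean loss of cell viability signal at or above a set limit, and enough replicates individually reaching it; inconclusive means meets only the mean limit or only the replicate share; inactive means meets neither condition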
Hits are given with their value; . = inactive; ? = inconclusive; / = no result shown.

SMILES	Pf Dd2 inh	T cruzi growth-1	GASC1 inh	IDH1 R132H inh	T cruzi growth-2	T cruzi growth-3	NIH3T3 tox	NIH3T3 tox 2
Cc1ccc(S(=O)(=O)N(C)C[C@@H]2OCCCC[C@@H](C)Oc3ccc(NC(=O)c4ccccc4)cc3C(=O)N([C@@H](C)CO)C[C@H]2C)cc1	-81	100	.	.	108	.	.	31
C[C@@H]1CN([C@@H](C)CO)S(=O)(=O)c2ccc(-c3cccc(F)c3)cc2O[C@H]1CN(C)S(=O)(=O)c1ccccc1	.	122	.	.	99	106	58	49
C[C@@H]1CN([C@H](C)CO)C(=O)Cc2cc(N(C)C)ccc2O[C@@H]1CN(C)Cc1ccc(C(F)(F)F)cc1	.	.	.	.	/	/	/	/
COc1cc([N+](=O)[O-])ccc1NC(=O)c1ccccc1OCC(=O)NC(C)(C)C	/	/	/	.	/	/	/	/
Cc1ccccc1S(=O)(=O)N1CCCCN2[C@@H](CO)[C@H](c3ccc(-c4cccc(F)c4)cc3)[C@@H]2C1	.	105.9	.	/	.	103.5	55.9	102.9
CCOC(=O)N1CCN(Cc2nnc(-c3ccc4c(c3)OCO4)o2)CC1	/	/	/	.	/	/	/	/
CCCN(C)C[C@@H]1OCCCC[C@H](C)Oc2ccc(NC(=O)CCCN(C)C)cc2C(=O)N([C@@H](C)CO)C[C@@H]1C	.	?	.	.	.	.	.	.
COc1ccc(C#Cc2ccc3c(c2)[C@H]2[C@H](CCN2C(=O)CN2CCOCC2)[C@H](CO)N3C)cc1	.	99	.	/	111	.	.	27
COc1ccc(NC(=O)Nc2cccc3c2O[C@@H](CN(C)Cc2ccc(Cl)c(Cl)c2)[C@H](C)CN([C@@H](C)CO)C3=O)cc1	.	116	.	.	99	102	.	53
COC(=O)c1ccc(C(=O)OC)c(NS(=O)(=O)c2ccc3c(c2)OCCO3)c1	/	/	/	.	/	/	/	/
C[C@@H]1CN([C@@H](C)CO)C(=O)c2c(c3ccccc3n2C)-c2ccccc2CO[C@H]1CN(C)S(C)(=O)=O	.	.	.	/	/	/	/	/
CCCN(C)C[C@H]1OCCCC[C@@H](C)Oc2ccc(NC(=O)Nc3ccc(F)cc3)cc2C(=O)N([C@H](C)CO)C[C@@H]1C	.	100	.	/	101	.	.	.
C/C=C/c1ccc2c(c1)O[C@H](CN(C)Cc1ccncc1)[C@H](C)CN([C@@H](C)CO)S2(=O)=O	.	.	.	.	/	/	/	/
C[C@@H]1CCCCO[C@H](CN(C)S(=O)(=O)c2ccc(Cl)cc2)[C@@H](C)CN([C@@H](C)CO)C(=O)c2cc(NS(=O)(=O)c3ccc(F)cc3)ccc2O1	.	.	.	/	/	/	/	/
O=C(c1ccccc1)C(c1ccccc1)n1nnc2ccccc21 (stereo not given)	/	/	/	.	/	/	/	/
Cc1ccc(N=C2NC(=O)CC(C(=O)Nc3ccc(Cl)cc3)S2)cc1C (stereo not given)	/	/	/	.	/	/	/	/
Cc1nnc(SCC(=O)Nc2ccccc2C(=O)c2ccccc2)s1	/	/	/	.	/	/	/	/
COc1cccc(-c2ccc3c(c2)[C@H]2[C@H](CCN2C(=O)C2CCOCC2)[C@H](CO)N3)c1	.	?	.	/	103	.	.	.
C[C@@H]1CN([C@H](C)CO)S(=O)(=O)c2ccc(-c3cncnc3)cc2O[C@@H]1CN(C)Cc1ccncc1	.	.	.	.	/	/	/	/
CO[C@@H]1CN(C)C(=O)c2ccc(NC(=O)C3CC3)cc2OC[C@@H](C)N(Cc2cc(F)ccc2F)C[C@H]1C	-87	.	.	.	/	/	/	/
